Measurements: ChEMBL document CHEMBL1145101, “Macrocyclization in the design of Grb2 SH2 domain-binding ligands exhibiting high potency in whole-cell systems” (J Med Chem, 2003)

How the values were obtained:
MDA-MB-453 = assay: (§1) Growth inhibition against MDA-453 breast cancer cells; assay type: functional, cell-based; settings: Homo sapiens
Procedure, shortened: (§2)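 MDA-453 cells seeded at 500 per well and kept in IMEM with 10% fetal bovine serum at 37 °C under 5% CO₂. Inhibitor dilutions were added, with fresh drug solution each day for 5 days. Growth was read by MTT (0.5 mg/mL, 4 h), then medium removed and dissolved cells read at 570 nm. Results are expressed as percent of no-drug control.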

[1] = target: Growth factor receptor-bound protein 2 (Homo sapiens, UniProt P62993); assay: Inhibition against Growth factor receptor bound protein 2 binding using ELISA technique
Growth factor receptor-bound protein 2, sequence (P62993 whole entry, the tested form may be a part): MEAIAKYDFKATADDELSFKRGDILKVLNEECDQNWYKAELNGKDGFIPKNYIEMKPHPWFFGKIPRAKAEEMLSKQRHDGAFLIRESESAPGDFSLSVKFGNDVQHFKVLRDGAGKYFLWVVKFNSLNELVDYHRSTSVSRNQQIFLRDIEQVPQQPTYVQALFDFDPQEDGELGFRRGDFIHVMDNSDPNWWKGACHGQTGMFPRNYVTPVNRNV
Procedure, shortened: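 Competition ELISA: biotinylated SHC-derived Grb2 SH2-binding phosphopeptide bound at 20 ng/mL to plates overnight, then blocked with 5% BSA in TBS. Recombinant Grb2 SH2-GST fusion was preincubated with serial inhibitor dilutions, then added. After washing with 0.1% BSA/TBS, bound protein was detected with anti-GST and alkaline phosphatase-conjugated secondary, using p-nitrophenyl phosphate colorimetry. Each compound had at least three determinations, with a positive control.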

[2] = as §1; assay type: functional, cell-based; settings: Homo sapiens, Cancer cell lines; procedure, shortened: as §2

Structure (SMILES) | IC50 (MDA-MB-453) | IC50 [1] | IC50 [2]
NC(=O)C[C@@H]1NC(=O)C2(CCCCC2)NC(=O)C[C@@H](c2ccc(CP(=O)(O)O)cc2)C/C=C/C[C@@H](Cc2cccc3ccccc23)CNC1=O | > 50 µM | > 10 µM | –
CC1(C)NC(=O)[C@@H](CC(=O)O)[C@@H](c2ccc(CP(=O)(O)O)cc2)/C=C/C[C@@H](CC2=c3ccccc3=CCC2)CNC(=O)[C@H](CC(N)=O)NC1=O | 8 µM | 0.008 µM | –
NC(=O)C[C@H](NC(=O)C1(NC(=O)[C@H](Cc2ccc(CP(=O)(O)O)cc2)NC(=O)C(=O)O)CCCCC1)C(=O)NCCCC1=c2ccccc2=CCC1 | – | – | 5 µM
NC(=O)C[C@@H]1NC(=O)C2(CCCCC2)NC(=O)[C@@H](CC(=O)O)[C@@H](c2ccc(CP(=O)(O)O)cc2)/C=C/C[C@@H](CC2=c3ccccc3=CCC2)CNC1=O | 0.8 µM | 0.002 µM | –
NC(=O)C[C@@H]1NC(=O)C2(CCCCC2)NC(=O)C[C@@H](c2ccc(CP(=O)(O)O)cc2)/C=C/C[C@@H](CC2=c3ccccc3=CCC2)CNC1=O | – | 0.02 µM | –
